According to ChEMBL document CHEMBL4689842, “EUbOPEN Chemogenomics Library wave 1” (2021):

System: Fibroblast
Experiment: Multiplex assay against human fibroblast
Type: toxicity, cell-based
Method in brief: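 Live cells carried four stains from seeding: Hoechst33342, BioTracker Green Microtubule Cytoskeleton Dye, MitoTracker Red and Annexin V Alexa Fluor 680. They were imaged on a CQ1 microscope at 37°C and 5% CO2 after compound addition. Using CellPathfinder machine-learning gating, cells were split into Hoechst high-intensity objects or normal cells, normal cells into healthy, pyknosed or fragmented nuclei, and pyknosed cells into mitotic or apoptotic; tubulin, mitochondrial-mass and membrane-permeability phenotypes are per cents of healthy-nucleus cells.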

[1] = 12 h, 1 µM, compound concentration 1 uM, replicate 1
[2] = 12 h, 1 µM, compound concentration 1 uM, replicate 2
[3] = 12 h, 10 µM, compound concentration 10 uM, replicate 1
[4] = 12 h, 10 µM, compound concentration 10 uM, replicate 2
[5] = 24 h, 1 µM, compound concentration 1 uM, replicate 1
[6] = 24 h, 1 µM, compound concentration 1 uM, replicate 2
[7] = 24 h, 10 µM, compound concentration 10 uM, replicate 1
[8] = 24 h, 10 µM, compound concentration 10 uM, replicate 2
[9] = 48 h, 1 µM, compound concentration 1 uM, replicate 1
[10] = 48 h, 1 µM, compound concentration 1 uM, replicate 2
[11] = 48 h, 10 µM, compound concentration 10 uM, replicate 1
[12] = 48 h, 10 µM, compound concentration 10 uM, replicate 2

COc1cc(N2CCN(C)CC2)ccc1Nc1ncc2c(n1)N(C)c1ccccc1C(=O)N2C
Population Apoptotic (%) [1]: 58%
Population Fragmented Nuclei (%) [1]: 25%
Population Healthy Nuclei (%) [1]: 41%
Population Hoechst High Intensity Objects (%) [1]: 11%
Population Membrane Permeable-Phenotype (%) [1]: 14%
Population Mitochondria Different-Phenotype (%) [1]: 12%
Population Mitotic Cells (%) [1]: 41%
Population Normal (%) [1]: 88%
Population Pyknosed Nuclei (%) [1]: 32%
Population Tubulin-Different-Phenotype (%) [1]: 28%
Total Cell Count [1]: 135
Population Apoptotic (%) [2]: 40%
Population Fragmented Nuclei (%) [2]: 5%
Population Healthy Nuclei (%) [2]: 82%
Population Hoechst High Intensity Objects (%) [2]: 4%
Population Membrane Permeable-Phenotype (%) [2]: 9%
Population Mitochondria Different-Phenotype (%) [2]: 21%
Population Mitotic Cells (%) [2]: 60%
Population Normal (%) [2]: 95%
Population Pyknosed Nuclei (%) [2]: 12%
Population Tubulin-Different-Phenotype (%) [2]: 15%
Total Cell Count [2]: 104
Population Apoptotic (%) [3]: 65%
Population Fragmented Nuclei (%) [3]: 32%
Population Healthy Nuclei (%) [3]: 38%
Population Hoechst High Intensity Objects (%) [3]: 20%
Population Membrane Permeable-Phenotype (%) [3]: 17%
Population Mitochondria Different-Phenotype (%) [3]: 35%
Population Mitotic Cells (%) [3]: 34%
Population Normal (%) [3]: 79%
Population Pyknosed Nuclei (%) [3]: 28%
Population Tubulin-Different-Phenotype (%) [3]: 82%
Total Cell Count [3]: 127
Population Apoptotic (%) [4]: 66%
Population Fragmented Nuclei (%) [4]: 15%
Population Healthy Nuclei (%) [4]: 61%
Population Hoechst High Intensity Objects (%) [4]: 5%
Population Membrane Permeable-Phenotype (%) [4]: 21%
Population Mitochondria Different-Phenotype (%) [4]: 96%
Population Mitotic Cells (%) [4]: 33%
Population Normal (%) [4]: 94%
Population Pyknosed Nuclei (%) [4]: 23%
Population Tubulin-Different-Phenotype (%) [4]: 100%
Total Cell Count [4]: 42
Population Apoptotic (%) [5]: 60%
Population Fragmented Nuclei (%) [5]: 22%
Population Healthy Nuclei (%) [5]: 57%
Population Hoechst High Intensity Objects (%) [5]: 10%
Population Membrane Permeable-Phenotype (%) [5]: 17%
Population Mitochondria Different-Phenotype (%) [5]: 6%
Population Mitotic Cells (%) [5]: 39%
Population Normal (%) [5]: 89%
Population Pyknosed Nuclei (%) [5]: 19%
Population Tubulin-Different-Phenotype (%) [5]: 26%
Total Cell Count [5]: 159
Population Apoptotic (%) [6]: 50%
Population Fragmented Nuclei (%) [6]: 9%
Population Healthy Nuclei (%) [6]: 75%
Population Hoechst High Intensity Objects (%) [6]: 6%
Population Membrane Permeable-Phenotype (%) [6]: 6%
Population Mitochondria Different-Phenotype (%) [6]: 12%
Population Mitotic Cells (%) [6]: 50%
Population Normal (%) [6]: 93%
Population Pyknosed Nuclei (%) [6]: 14%
Population Tubulin-Different-Phenotype (%) [6]: 6%
Total Cell Count [6]: 101
Population Apoptotic (%) [7]: 60%
Population Fragmented Nuclei (%) [7]: 38%
Population Healthy Nuclei (%) [7]: 52%
Population Hoechst High Intensity Objects (%) [7]: 20%
Population Membrane Permeable-Phenotype (%) [7]: 5%
Population Mitochondria Different-Phenotype (%) [7]: 43%
Population Mitotic Cells (%) [7]: 40%
Population Normal (%) [7]: 79%
Population Pyknosed Nuclei (%) [7]: 9%
Population Tubulin-Different-Phenotype (%) [7]: 74%
Total Cell Count [7]: 140
Population Apoptotic (%) [8]: 76%
Population Fragmented Nuclei (%) [8]: 11%
Population Healthy Nuclei (%) [8]: 63%
Population Hoechst High Intensity Objects (%) [8]: 8%
Population Membrane Permeable-Phenotype (%) [8]: 30%
Population Mitochondria Different-Phenotype (%) [8]: 93%
Population Mitotic Cells (%) [8]: 23%
Population Normal (%) [8]: 91%
Population Pyknosed Nuclei (%) [8]: 25%
Population Tubulin-Different-Phenotype (%) [8]: 66%
Total Cell Count [8]: 44
Population Apoptotic (%) [9]: 54%
Population Fragmented Nuclei (%) [9]: 34%
Population Healthy Nuclei (%) [9]: 58%
Population Hoechst High Intensity Objects (%) [9]: 14%
Population Membrane Permeable-Phenotype (%) [9]: 19%
Population Mitochondria Different-Phenotype (%) [9]: 1%
Population Mitotic Cells (%) [9]: 45%
Population Normal (%) [9]: 85%
Population Pyknosed Nuclei (%) [9]: 7%
Population Tubulin-Different-Phenotype (%) [9]: 29%
Total Cell Count [9]: 176
Population Apoptotic (%) [10]: 100%
Population Fragmented Nuclei (%) [10]: 25%
Population Healthy Nuclei (%) [10]: 72%
Population Hoechst High Intensity Objects (%) [10]: 7%
Population Membrane Permeable-Phenotype (%) [10]: 10%
Population Mitotic Cells (%) [10]: 0%
Population Normal (%) [10]: 92%
Population Pyknosed Nuclei (%) [10]: 1%
Population Tubulin-Different-Phenotype (%) [10]: 28%
Total Cell Count [10]: 83
Population Apoptotic (%) [11]: 85%
Population Fragmented Nuclei (%) [11]: 49%
Population Healthy Nuclei (%) [11]: 45%
Population Hoechst High Intensity Objects (%) [11]: 28%
Population Membrane Permeable-Phenotype (%) [11]: 7%
Population Mitochondria Different-Phenotype (%) [11]: 12%
Population Mitotic Cells (%) [11]: 14%
Population Normal (%) [11]: 71%
Population Pyknosed Nuclei (%) [11]: 4%
Population Tubulin-Different-Phenotype (%) [11]: 44%
Total Cell Count [11]: 201
Population Apoptotic (%) [12]: 100%
Population Fragmented Nuclei (%) [12]: 39%
Population Healthy Nuclei (%) [12]: 58%
Population Hoechst High Intensity Objects (%) [12]: 18%
Population Membrane Permeable-Phenotype (%) [12]: 5%
Population Mitochondria Different-Phenotype (%) [12]: 8%
Population Mitotic Cells (%) [12]: 0%
Population Normal (%) [12]: 81%
Population Pyknosed Nuclei (%) [12]: 2%
Population Tubulin-Different-Phenotype (%) [12]: 62%
Total Cell Count [12]: 188
